Results: ChEMBL document CHEMBL4689842, “EUbOPEN Chemogenomics Library wave 1” (2021)

Tested on: Fibroblast
Experiment: Multiplex assay against human fibroblast
Format: toxicity, cell-based
Procedure, shortened: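 Cells stained live at seeding with Hoechst33342, BioTracker Green Microtubule Cytoskeleton Dye, MitoTracker Red and Annexin V Alexa Fluor 680 were imaged on a CQ1 microscope at 37°C and 5% CO2 after compound addition. Their classification by CellPathfinder machine-learning gating ran from Hoechst high-intensity objects versus normal cells, to healthy, pyknosed or fragmented nuclei among normal cells, to mitotic or apoptotic among pyknosed cells. Tubulin, mitochondrial-mass and membrane-permeability phenotypes are per cents of healthy-nucleus cells.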

[1] = 12 h, 1 µM, compound concentration 1 uM, replicate 1
[2] = 12 h, 1 µM, compound concentration 1 uM, replicate 2
[3] = 12 h, 10 µM, compound concentration 10 uM, replicate 1
[4] = 12 h, 10 µM, compound concentration 10 uM, replicate 2
[5] = 24 h, 1 µM, compound concentration 1 uM, replicate 1
[6] = 24 h, 1 µM, compound concentration 1 uM, replicate 2
[7] = 24 h, 10 µM, compound concentration 10 uM, replicate 1
[8] = 24 h, 10 µM, compound concentration 10 uM, replicate 2
[9] = 48 h, 1 µM, compound concentration 1 uM, replicate 1
[10] = 48 h, 1 µM, compound concentration 1 uM, replicate 2
[11] = 48 h, 10 µM, compound concentration 10 uM, replicate 1
[12] = 48 h, 10 µM, compound concentration 10 uM, replicate 2

CN1CCN(Cc2ccc(Nc3ncc(Cl)c(Nc4ccccc4S(=O)(=O)N(C)C)n3)cc2)CC1 [DUBERMATINIB]
Population Apoptotic (%) [1]: 54% | Population Fragmented Nuclei (%) [1]: 27% | Population Healthy Nuclei (%) [1]: 50% | Population Hoechst High Intensity Objects (%) [1]: 12% | Population Membrane Permeable-Phenotype (%) [1]: 41% | Population Mitochondria Different-Phenotype (%) [1]: 3% | Population Mitotic Cells (%) [1]: 45% | Population Normal (%) [1]: 87% | Population Pyknosed Nuclei (%) [1]: 21% | Population Tubulin-Different-Phenotype (%) [1]: 41% | Total Cell Count [1]: 126 | Population Apoptotic (%) [2]: 100% | Population Fragmented Nuclei (%) [2]: 13% | Population Healthy Nuclei (%) [2]: 83% | Population Hoechst High Intensity Objects (%) [2]: 10% | Population Membrane Permeable-Phenotype (%) [2]: 4% | Population Mitochondria Different-Phenotype (%) [2]: 16% | Population Mitotic Cells (%) [2]: 0% | Population Normal (%) [2]: 89% | Population Pyknosed Nuclei (%) [2]: 2% | Population Tubulin-Different-Phenotype (%) [2]: 11% | Total Cell Count [2]: 65 | Population Apoptotic (%) [3]: 72% | Population Fragmented Nuclei (%) [3]: 18% | Population Healthy Nuclei (%) [3]: 57% | Population Hoechst High Intensity Objects (%) [3]: 14% | Population Membrane Permeable-Phenotype (%) [3]: 22% | Population Mitochondria Different-Phenotype (%) [3]: 11% | Population Mitotic Cells (%) [3]: 28% | Population Normal (%) [3]: 85% | Population Pyknosed Nuclei (%) [3]: 23% | Population Tubulin-Different-Phenotype (%) [3]: 56% | Total Cell Count [3]: 125 | Population Apoptotic (%) [4]: 73% | Population Fragmented Nuclei (%) [4]: 45% | Population Healthy Nuclei (%) [4]: 31% | Population Hoechst High Intensity Objects (%) [4]: 9% | Population Membrane Permeable-Phenotype (%) [4]: 28% | Population Mitochondria Different-Phenotype (%) [4]: 38% | Population Mitotic Cells (%) [4]: 26% | Population Normal (%) [4]: 90% | Population Pyknosed Nuclei (%) [4]: 22% | Population Tubulin-Different-Phenotype (%) [4]: 42% | Total Cell Count [4]: 91 | Population Apoptotic (%) [5]: 70% | Population Fragmented Nuclei (%) [5]: 28% | Population Healthy Nuclei (%) [5]: 57% | Population Hoechst High Intensity Objects (%) [5]: 11% | Population Membrane Permeable-Phenotype (%) [5]: 31% | Population Mitochondria Different-Phenotype (%) [5]: 5% | Population Mitotic Cells (%) [5]: 29% | Population Normal (%) [5]: 88% | Population Pyknosed Nuclei (%) [5]: 14% | Population Tubulin-Different-Phenotype (%) [5]: 37% | Total Cell Count [5]: 137 | Population Apoptotic (%) [6]: 0% | Population Fragmented Nuclei (%) [6]: 11% | Population Healthy Nuclei (%) [6]: 83% | Population Hoechst High Intensity Objects (%) [6]: 6% | Population Membrane Permeable-Phenotype (%) [6]: 4% | Population Mitochondria Different-Phenotype (%) [6]: 36% | Population Mitotic Cells (%) [6]: 100% | Population Normal (%) [6]: 93% | Population Pyknosed Nuclei (%) [6]: 4% | Population Tubulin-Different-Phenotype (%) [6]: 14% | Total Cell Count [6]: 70 | Population Apoptotic (%) [7]: 42% | Population Fragmented Nuclei (%) [7]: 23% | Population Healthy Nuclei (%) [7]: 55% | Population Hoechst High Intensity Objects (%) [7]: 15% | Population Membrane Permeable-Phenotype (%) [7]: 12% | Population Mitochondria Different-Phenotype (%) [7]: 16% | Population Mitotic Cells (%) [7]: 57% | Population Normal (%) [7]: 84% | Population Pyknosed Nuclei (%) [7]: 21% | Population Tubulin-Different-Phenotype (%) [7]: 61% | Total Cell Count [7]: 116 | Population Apoptotic (%) [8]: 95% | Population Fragmented Nuclei (%) [8]: 30% | Population Healthy Nuclei (%) [8]: 33% | Population Hoechst High Intensity Objects (%) [8]: 14% | Population Membrane Permeable-Phenotype (%) [8]: 55% | Population Mitochondria Different-Phenotype (%) [8]: 55% | Population Mitotic Cells (%) [8]: 4% | Population Normal (%) [8]: 85% | Population Pyknosed Nuclei (%) [8]: 36% | Population Tubulin-Different-Phenotype (%) [8]: 65% | Total Cell Count [8]: 87 | Population Apoptotic (%) [9]: 62% | Population Fragmented Nuclei (%) [9]: 39% | Population Healthy Nuclei (%) [9]: 46% | Population Hoechst High Intensity Objects (%) [9]: 10% | Population Membrane Permeable-Phenotype (%) [9]: 22% | Population Mitochondria Different-Phenotype (%) [9]: 7% | Population Mitotic Cells (%) [9]: 37% | Population Normal (%) [9]: 89% | Population Pyknosed Nuclei (%) [9]: 13% | Population Tubulin-Different-Phenotype (%) [9]: 40% | Total Cell Count [9]: 129 | Population Apoptotic (%) [10]: 66% | Population Fragmented Nuclei (%) [10]: 30% | Population Healthy Nuclei (%) [10]: 67% | Population Hoechst High Intensity Objects (%) [10]: 4% | Population Membrane Permeable-Phenotype (%) [10]: 24% | Population Mitochondria Different-Phenotype (%) [10]: 5% | Population Mitotic Cells (%) [10]: 33% | Population Normal (%) [10]: 95% | Population Pyknosed Nuclei (%) [10]: 2% | Population Tubulin-Different-Phenotype (%) [10]: 41% | Total Cell Count [10]: 115 | Population Apoptotic (%) [11]: 53% | Population Fragmented Nuclei (%) [11]: 39% | Population Healthy Nuclei (%) [11]: 36% | Population Hoechst High Intensity Objects (%) [11]: 13% | Population Membrane Permeable-Phenotype (%) [11]: 31% | Population Mitochondria Different-Phenotype (%) [11]: 21% | Population Mitotic Cells (%) [11]: 46% | Population Normal (%) [11]: 86% | Population Pyknosed Nuclei (%) [11]: 24% | Population Tubulin-Different-Phenotype (%) [11]: 73% | Total Cell Count [11]: 122 | Population Apoptotic (%) [12]: 50% | Population Fragmented Nuclei (%) [12]: 43% | Population Healthy Nuclei (%) [12]: 44% | Population Hoechst High Intensity Objects (%) [12]: 16% | Population Membrane Permeable-Phenotype (%) [12]: 32% | Population Mitochondria Different-Phenotype (%) [12]: 19% | Population Mitotic Cells (%) [12]: 50% | Population Normal (%) [12]: 83% | Population Pyknosed Nuclei (%) [12]: 11% | Population Tubulin-Different-Phenotype (%) [12]: 48% | Total Cell Count [12]: 83
